Laboratory results published in ChEMBL document CHEMBL1833940, “Discovery of 3-(2,6-dichloro-3,5-dimethoxy-phenyl)-1-{6-[4-(4-ethyl-piperazin-1-yl)-phenylamino]-pyrimidin-4-yl}-1-methyl-urea (NVP-BGJ398), a potent and selective inhibitor of the fibroblast growth factor receptor family of receptor tyrosine kinase” (J Med Chem, 2011).

Assays:
[1] = molecular target: Serine/threonine-protein kinase N2 (Homo sapiens, UniProt Q16513); assay: Inhibition of recombinant PKN2
In short: (§1)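 Purified recombinant kinases under optimized conditions with peptide substrates. ATP was set at each kinase's Km. Phosphorylation was read by microfluidic mobility-shift separation of substrate and product; IC50 determined.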

[2] = molecular target: Mitogen-activated protein kinase kinase kinase 8 (Homo sapiens, UniProt P41279); assay: Inhibition of recombinant COT
Sequence of Mitogen-activated protein kinase kinase kinase 8 (P41279 whole entry): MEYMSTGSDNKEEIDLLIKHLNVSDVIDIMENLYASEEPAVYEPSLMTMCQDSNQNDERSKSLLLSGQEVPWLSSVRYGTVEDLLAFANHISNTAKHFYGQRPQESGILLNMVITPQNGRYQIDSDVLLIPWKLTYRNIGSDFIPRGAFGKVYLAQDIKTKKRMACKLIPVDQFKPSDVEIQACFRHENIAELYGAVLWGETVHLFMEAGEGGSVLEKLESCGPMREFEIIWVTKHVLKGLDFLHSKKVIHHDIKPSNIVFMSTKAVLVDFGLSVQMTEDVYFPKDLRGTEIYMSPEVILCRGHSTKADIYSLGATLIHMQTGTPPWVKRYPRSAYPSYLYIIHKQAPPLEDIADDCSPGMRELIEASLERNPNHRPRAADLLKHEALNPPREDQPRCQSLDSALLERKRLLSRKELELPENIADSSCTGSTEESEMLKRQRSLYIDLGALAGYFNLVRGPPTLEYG
In short: (§2)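 Purified recombinant kinases under optimized conditions, with peptide substrates and ATP at each kinase's Km. Phosphorylation was read out by microfluidic mobility shift, and IC50 values were obtained.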

Aurora kinase A = Aurora kinase A (Homo sapiens, UniProt O14965); assay: Inhibition of recombinant Aurora A; in short: as §2
Sequence of Aurora kinase A (O14965 whole entry): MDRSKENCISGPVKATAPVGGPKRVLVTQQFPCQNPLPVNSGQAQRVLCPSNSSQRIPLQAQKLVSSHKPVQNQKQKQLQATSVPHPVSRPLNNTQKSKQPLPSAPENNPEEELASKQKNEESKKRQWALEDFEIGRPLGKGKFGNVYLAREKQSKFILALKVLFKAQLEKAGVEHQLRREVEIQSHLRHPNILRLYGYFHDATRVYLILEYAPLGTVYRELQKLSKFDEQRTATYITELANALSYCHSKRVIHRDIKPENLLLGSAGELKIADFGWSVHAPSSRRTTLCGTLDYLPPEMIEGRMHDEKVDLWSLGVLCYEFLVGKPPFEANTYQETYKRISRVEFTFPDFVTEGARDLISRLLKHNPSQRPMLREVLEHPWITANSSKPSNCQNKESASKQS

[3] = molecular target: Serine/threonine-protein kinase pim-2 (Homo sapiens, UniProt Q9P1W9); assay: Inhibition of recombinant PIM2; in short: as §1
Sequence of Serine/threonine-protein kinase pim-2 (Q9P1W9 whole entry): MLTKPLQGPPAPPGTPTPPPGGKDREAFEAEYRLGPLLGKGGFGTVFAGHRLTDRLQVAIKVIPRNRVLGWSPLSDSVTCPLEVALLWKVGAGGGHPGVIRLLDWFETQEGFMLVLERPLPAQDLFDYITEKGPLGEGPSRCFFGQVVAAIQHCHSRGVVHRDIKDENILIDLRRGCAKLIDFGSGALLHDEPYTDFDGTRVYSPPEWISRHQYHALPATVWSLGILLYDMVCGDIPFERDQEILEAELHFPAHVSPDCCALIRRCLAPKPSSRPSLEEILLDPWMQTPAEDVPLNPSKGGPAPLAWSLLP

[4] = Tmax in tumor of RT112/luc1 cells implanted athymic nude mouse at 5 mg/kg, iv by LC/MS/MS analysis; format: ADME, organism-based, Neoplasm; parameters: dose 5 mg/kg, route intravenous
In short: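 Female athymic nude mice carrying subcutaneous RT112/luc1 tumors (ca. 300–400 mm3). Dosing was 5 mg/kg iv by tail vein in NMP/PEG200 (1:9) or 20 mg/kg by oral gavage as a suspension in PEG300/D5W (2:1). Groups (n = 4) were sacrificed from 0.083 to 24 h. Plasma and tumor were measured by LC-MS/MS (LOQ 5 ng/mL, 10 ng/g). Noncompartmental analysis used the linear trapezoidal AUC; F was calculated from dose-normalized AUC.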

Rattus norvegicus [5] = species: Rattus norvegicus; assay: Hepatic blood flow in Wistar rat; format: ADME, organism-based, Liver
Rattus norvegicus [6] = assay: Dose normalized AUC in Wistar rat at 5 mg/kg, iv by LC-MS/MS analysis; format: ADME, organism-based; parameters: dose 5 mg/kg, route intravenous; details: in vivo
In short: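 Female Wistar rats received either an iv femoral-vein dose of 5 mg/kg in NMP/PEG200 (1:9) or an oral dose of monophosphate salt at 10 mg/kg (free base) in acetate buffer pH 4.6/PEG300. Plasma was sampled by sublingual bleeding at 0.083–24 h (n = 4 staggered, or n = 3–4 serial). Plasma levels were measured by LC-MS/MS (LOQ 10 ng/mL).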

Sequence of Serine/threonine-protein kinase N2 (Q16513 whole entry): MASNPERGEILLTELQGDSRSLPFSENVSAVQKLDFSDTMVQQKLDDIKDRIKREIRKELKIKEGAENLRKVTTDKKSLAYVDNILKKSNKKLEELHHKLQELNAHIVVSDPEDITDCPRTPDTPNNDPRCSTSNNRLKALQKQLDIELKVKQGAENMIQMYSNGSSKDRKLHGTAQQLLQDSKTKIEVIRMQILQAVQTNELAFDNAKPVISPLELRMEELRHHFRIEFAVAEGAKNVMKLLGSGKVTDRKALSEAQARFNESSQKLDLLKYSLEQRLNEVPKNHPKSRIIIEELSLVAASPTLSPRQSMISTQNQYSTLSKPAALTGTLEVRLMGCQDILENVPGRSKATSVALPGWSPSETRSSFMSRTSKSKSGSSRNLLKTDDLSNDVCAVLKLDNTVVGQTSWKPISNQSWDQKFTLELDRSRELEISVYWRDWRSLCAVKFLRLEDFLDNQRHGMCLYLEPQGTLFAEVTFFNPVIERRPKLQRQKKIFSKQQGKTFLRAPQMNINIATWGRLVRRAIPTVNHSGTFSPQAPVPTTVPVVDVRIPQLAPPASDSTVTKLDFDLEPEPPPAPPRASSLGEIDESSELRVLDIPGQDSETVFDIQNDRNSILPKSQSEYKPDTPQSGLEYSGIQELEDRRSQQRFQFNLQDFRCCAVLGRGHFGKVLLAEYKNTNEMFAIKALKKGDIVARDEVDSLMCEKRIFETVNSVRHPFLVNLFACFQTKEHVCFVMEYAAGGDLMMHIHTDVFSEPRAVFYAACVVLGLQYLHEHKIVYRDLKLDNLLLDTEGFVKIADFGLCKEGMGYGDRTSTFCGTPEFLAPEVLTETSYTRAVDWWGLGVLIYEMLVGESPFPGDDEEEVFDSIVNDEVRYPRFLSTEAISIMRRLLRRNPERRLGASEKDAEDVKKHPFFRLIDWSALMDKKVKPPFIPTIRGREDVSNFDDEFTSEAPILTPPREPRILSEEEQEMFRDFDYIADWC

CCN1CCN(c2ccc(Nc3cc(N(C)C(=O)Nc4c(Cl)c(OC)cc(OC)c4Cl)ncn3)cc2)CC1.O=P(O)(O)O [INFIGRATINIB PHOSPHATE]
IC50 [1]: > 10 µM
IC50 [2]: > 10 µM
IC50 (Aurora kinase A): > 10 µM
IC50 [3]: > 10 µM
Tmax [4]: 2 h
QH (Rattus norvegicus [5]): 55 mL/min/kg
AUC/dose (Rattus norvegicus [6]): 0.49 µM·h
